The source of these data is ChEMBL document CHEMBL4673193, “Investigation of thiazolyl-benzothiophenamides as potential agents for African sleeping sickness” (RSC Med Chem, 2020).

Some results are limits rather than exact numbers.

The subject of series [1] is Trypanosoma brucei brucei. The series can be described thus: Antitrypanosomal activity against Trypanosoma brucei brucei 427 assessed as parasite growth inhibition at 83.3 uM incubated for 48 hrs by resazurin dye based assay relative to control. The class given is functional. On the set-up: scale not given: the % may be the effect or the level left.
Series [2] relates to HEK293. The series can be described thus: Cytotoxicity against human HEK293 cells assessed as reduction in cell viability at 83.3 uM incubated for 48 hrs by resazurin dye based assay relative to control. As to conditions: hek293, 48 h. A general note: The colour change of resazurin is a common sign of viable cells or microbes.
The subject of series [3] is Trypanosoma brucei brucei. Nature of the series: Antitrypanosomal activity against Trypanosoma brucei brucei 427 assessed as parasite growth inhibition incubated for 48 hrs by resazurin dye based assay. In kind it is functional, organism-based. In a few lines:
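Log-phase T. b. brucei 427 at 1200 parasites/mL in HMI-9 with 10% FCS, preincubated 24 h at 37 °C/5% CO₂. Serial dilutions made in DMEM, final 83.34 to 0.04 μM, 48 h exposure. 0.49 mM resazurin solution added, then 2 h at 37 °C plus 22 h at room temperature. Fluorescence read at ex 535/em 590 nm; IC50 from concentration curves.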

Series [4] is described as follows: Selectivity index, ratio of IC50 for human HEK293 cells to IC50 for antitrypanosomal activity against Trypanosoma brucei brucei 427. The class given is toxicity. As to conditions: read-out: Ratio IC50.
The subject of series [5] is Trypanosoma brucei rhodesiense. The series can be described thus: Antitrypanosomal activity against bloodstream form of Trypanosoma brucei rhodesiense STIB900 incubated for 70 hrs by Alamar blue dye-based fluorometric analysis. The class given is functional, organism-based. As to conditions: STIB900, 70 h.
Series [6] relates to L6. Nature of the series: Cytotoxicity against rat L6 cells assessed as reduction in cell viability after 70 hrs by Alamar blue dye-based fluorometric analysis. As to conditions: L6, 70 h. The method, boiled down:
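Rat skeletal myoblast L6 cells, 4000 per well in RPMI 1640 with L-glutamine and 10% FBS. Eleven 3-fold dilutions from 100 to 0.002 μg/mL, 70 h. Wells checked by microscope, then Alamar Blue added for 2 h. Fluorescence read at 536/588 nm; IC50 by linear and 4-parameter logistic regression of dose-inhibition curves.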

The nature of series [7]: Selectivity index, ratio of IC50 for rat L6 cells to IC50 for antitrypanosomal activity against bloodstream form of Trypanosoma brucei rhodesiense STIB900. The class given is toxicity. As to conditions: read-out: Ratio IC50.
The nature of series [8]: Selectivity index, ratio of IC50 for antitrypanosomal activity against bloodstream form of Trypanosoma brucei rhodesiense STIB900 to IC50 for antitrypanosomal activity against Trypanosoma brucei brucei 427. In kind it is functional.
Series [9] concerns HEK293. Nature of the series: Cytotoxicity against human HEK293 cells assessed as reduction in cell viability at 79.4 uM incubated for 48 hrs by resazurin dye based assay relative to control. As to conditions: hek293, 48 h.
Series [10] concerns Trypanosoma brucei brucei. The series can be described thus: Antitrypanosomal activity against Trypanosoma brucei brucei 427 assessed as parasite growth inhibition at 41.7 uM incubated for 48 hrs by resazurin dye based assay relative to control. The class given is functional. Details: scale not given: the % may be the effect or the level left.
Series [11] deals with HEK293. The series can be described thus: Cytotoxicity against human HEK293 cells assessed as reduction in cell viability at 41.7 uM incubated for 48 hrs by resazurin dye based assay relative to control. The conditions noted are these: hek293, 48 h.
For series [12], the system named is HEK293. Nature of the series: Cytotoxicity against human HEK293 cells assessed as reduction in cell viability incubated for 48 hrs by resazurin dye based assay. The method, boiled down:
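HEK293 cells at 7.27×10⁴ cells/mL in DMEM with 10% FCS, preincubated 24 h at 37 °C/5% CO₂. Compounds serially diluted in DMEM, final 83.34 to 0.04 μM, 48 h. 0.49 mM resazurin solution in medium added, then 2 h at 37 °C plus 22 h at room temperature. Fluorescence read at 535/590 nm; IC50 calculated.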

For series [13], the system named is Trypanosoma brucei brucei. The series can be described thus: Antitrypanosomal activity against Trypanosoma brucei brucei 427 assessed as parasite growth inhibition at 79.4 uM incubated for 48 hrs by resazurin dye based assay relative to control. The class given is functional. Details: scale not given: the % may be the effect or the level left.
The mark [14] stands for this setting: Trypanosoma brucei, 427, 48 h, read-out: IC50.
Where [15] appears, read: Homo sapiens, HEK293, 48 h, read-out: IC50.

In the case of `C=CCN(C(=O)c1sc2ccccc2c1Cl)c1nc2c(s1)C(=O)CCC2`, the Activity in series [1] and in [2] was less than 50% each time.

With `Cc1ccc2c(Cl)c(C(=O)Nc3nc4c(s3)C(=O)CCC4)sc2c1`, the IC50 in [3] (setting [14]) came out at 7.77 µM. For the same molecule, the Activity in [2] is listed as less than 50%. Further, in series [4], the selectivity ratio is more than 11.

With `O=C1CCCc2nc(NC(=O)c3sc4ccccc4c3Cl)sc21`, the concentration for half-maximal inhibition (IC50) came out at 2.5 µM in series [3] (setting [14]), 8.96 µM in series [5] and 24.9 µM in [6]. Moreover, in series [2], the Activity is recorded as less than 50%. The selectivity ratio is more than 48 in series [4] and 3 in series [7]. Further, the Ratio IC50 in series [8] turned out to be 4.

In the case of `COc1ccc(-c2c(C(=O)Nc3nc4c(s3)C(=O)CCC4)sc3ccccc23)cc1`, in series [3] (setting [14]), the half-inhibitory concentration (IC50) was 7.23 µM. In addition, the Activity in series [2] is recorded as 88%. Moreover, the selectivity ratio in series [4] is more than 12.

Take `CC1(C)CC(=O)c2sc(NC(=O)c3cc4ccccc4s3)nc2C1`: the IC50 in series [3] (setting [14]) turned out to be 0.75 µM; in series [5], 5.04 µM; in series [6], 65.4 µM. In series [9], the Activity was less than 50%. For the same molecule, the selectivity ratio in [4] is more than 106; in series [7], 13.

On to `COc1cc([C@@H]2c3cc4c(cc3[C@H](O)[C@H]3COC(=O)[C@H]23)OCO4)cc(OC)c1OC` [PODOFILOX], for which, in series [6], the IC50 was determined as 0.011 µM.

On to `O=C(Nc1nc2ccccc2s1)c1sc2ccccc2c1Cl`, for which the Activity in [1] and in series [2] was less than 50% each time.

With `CC1(C)CC(=O)c2sc(NC(=O)c3sc4ccccc4c3-c3ccccc3)nc2C1`, the Activity in series [10] was 93%; in [11], less than 50%.

`O=C1CCCc2nc(NC(=O)c3sc4ccccc4c3-c3ccccc3)sc21`: the Activity in [1] is given as 77%; in series [2] it was less than 50%.

Molecule `Nc1nc(N)nc(Nc2ccc([As]3SCC(CO)S3)cc2)n1` (stereo unspecified) [MELARSOPROL] returned an IC50 in [5] of 0.014 µM.

`COc1cccc(-c2c(C(=O)Nc3nc4c(s3)C(=O)CC(C)(C)C4)sc3ccccc23)c1`: the half-maximal inhibitory concentration (IC50) in [3] (setting [14]) is 2.21 µM. Also, in series [2], the Activity is less than 50%. In addition, the selectivity ratio in series [4] is more than 38.

For the molecule `N=C(N)c1ccc(OCCCCCOc2ccc(C(=N)N)cc2)cc1` [PENTAMIDINE], in series [3] (setting [14]), the concentration for half-maximal inhibition (IC50) was found to be 0.00213 µM. The selectivity ratio in series [4] worked out at 307.

With `COc1cccc2cc(C(=O)Nc3nc4c(s3)C(=O)CC(C)(C)C4)sc12`, the half-maximal inhibitory concentration (IC50) result is “Nd(Insoluble)” in series [3], “Nd(Insoluble)” in series [12] (hek293), 8.68 µM in series [5] and 54.5 µM in series [6]. In addition, the selectivity ratio in [7] came to 6.

Take `COc1ccc(-c2c(C(=O)Nc3nc4c(s3)C(=O)CC(C)(C)C4)sc3ccccc23)cc1`: the IC50 in series [3] (setting [14]) is 2.91 µM. Also, the Activity in series [2] was less than 50%. The selectivity ratio in series [4] is more than 29.

On to `CC1(C)CC(=O)c2sc(NC(=O)c3cccs3)nc2C1`, for which the Activity was 90% in series [13] and less than 50% in series [9].

`CC1(C)CC(=O)c2sc(NC(=O)c3sc4c(Br)cccc4c3Cl)nc2C1`: the IC50 in series [3] (setting [14]) was 0.32 µM; in series [5] it was 7.13 µM; in series [6] it was 25.2 µM. The Activity in series [11] is less than 50%. Also, the selectivity ratio in series [4] is more than 130; in [7], 4.

Consider `O=C1CCCc2nc(NC(=O)c3sc4cc(Br)ccc4c3Cl)sc21`, for which the Activity was 78% in series [13] and less than 50% in series [9].

`COc1ccc2sc(C(=O)Nc3nc4c(s3)C(=O)CC(C)(C)C4)c(Cl)c2c1`: the half-inhibitory concentration (IC50) in series [3] (setting [14]) was 5.86 µM. Moreover, the Activity in series [2] was less than 50%. Besides, the selectivity ratio in [4] is more than 14.

On to `O=C1CCCc2nc(NC(=O)c3sc4ccccc4c3-c3cccc4ccccc34)sc21`, for which the IC50 in [3] (setting [14]) was found to be 6.38 µM; in series [12] (setting [15]) it was 4.63 µM. For the same molecule, in series [4], the selectivity ratio came out at 1.

Consider `O=C1CCCc2nc(NC(=O)c3sc4ccccc4c3-c3ccc(C(F)(F)F)cc3)sc21`, for which the Activity in [10] turned out to be 97%; in [2], 59%.

As to `CC1(C)CC(=O)c2sc(NC(=O)c3sc4cc(Br)ccc4c3Cl)nc2C1`, the IC50 in series [3] (setting [14]) came to 6.53 µM. The Activity in [9] was less than 50%. In addition, in series [4], the selectivity ratio was more than 12.

For `O=C(Nc1nccs1)c1sc2ccccc2c1Cl`, the Activity in series [1] is reported as 96%; in series [2], less than 50%.

For `O=C(Nc1nc2c(s1)C(=O)CCC2)c1cc2ccccc2s1`, the Activity is recorded as 97% in series [13] and less than 50% in series [9].

On to `CC1(C)CC(=O)c2sc(NC(=O)c3sc4ccccc4c3-c3ccc(C(F)(F)F)cc3)nc2C1`, for which the Activity in series [1] and in [2] was less than 50% in each case.

Consider `Cc1ccc2c(Cl)c(C(=O)Nc3nc4c(s3)C(=O)CC(C)(C)C4)sc2c1`, for which, in [3] (setting [14]), the IC50 was 2.27 µM. Further, in [2], the Activity is listed as less than 50%. Also, the selectivity ratio in series [4] was more than 37.

As to `COc1cccc(-c2c(C(=O)Nc3nc4c(s3)C(=O)CCC4)sc3ccccc23)c1`, the IC50 in series [3] (setting [14]) is 9.39 µM. Further, in series [2], the Activity was 88%. Moreover, the selectivity ratio in series [4] was more than 9.

Regarding `CC1(C)CC(=O)c2sc(NC(=O)c3nc4ccccc4s3)nc2C1`, the concentration for half-maximal inhibition (IC50) in series [3] (setting [14]) turned out to be 1.41 µM; in [5], 10.6 µM; in series [6] it was 30.4 µM. Further, the Activity in [9] is less than 50%. Moreover, the results for the selectivity ratio in series [4] and in series [7] were more than 56 and 3, respectively.

As to `CC1(C)CC(=O)c2sc(NC(=O)c3cc4cccc(-c5ccccc5)c4s3)nc2C1`, the 50% inhibitory concentration (IC50) in series [3] (setting [14]) amounted to 2.79 µM. The Activity in [9] is recorded as less than 50%. In addition, in [4], the selectivity ratio was more than 28.

As for `O=C(Nc1nc2c(s1)CCCC2)c1sc2ccccc2c1Cl`, the Activity in series [1] was 89%; in series [2] it was less than 50%.

With `CC1(C)CC(=O)c2sc(NC(=O)c3sc4ccccc4c3Cl)nc2C1`, the IC50 amounted to 0.73 µM in [3] (setting [14]) and 10.4 µM in [12] (setting [15]). Moreover, in [4], the selectivity ratio worked out at 14.

With `CC1(C)CC(=O)c2sc(NC(=O)c3sc4ccccc4c3-c3cccc4ccccc34)nc2C1`, the Activity was 100% in [1] and 52% in series [2].

Broadly, the IC50 is the point on the concentration scale where inhibition reaches its midpoint.
